# This is a sample that favours compounds with a hit; in the whole collection about 2.9% have one here.
# HTR1E antagonist = blocks the human 5-HT1E serotonin receptor. CHO 5-HT1E Ga15 NFAT-bla reporter, FRET, antagonist. P28566. inhibition, % at 6 µM. 65,000 compounds, 0.99% hits;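 active = inhibition above a set limit, the mean inhibition across every tested compound plus 3 SD, cut at about 29% in these data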;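 also: signal is the 460 over 535 nm emission ratio of beta-lactamase substrate; 0% = agonist plus DMSO wells and 100% = wells without agonist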
# Target sequence (P28566 whole entry, looked up): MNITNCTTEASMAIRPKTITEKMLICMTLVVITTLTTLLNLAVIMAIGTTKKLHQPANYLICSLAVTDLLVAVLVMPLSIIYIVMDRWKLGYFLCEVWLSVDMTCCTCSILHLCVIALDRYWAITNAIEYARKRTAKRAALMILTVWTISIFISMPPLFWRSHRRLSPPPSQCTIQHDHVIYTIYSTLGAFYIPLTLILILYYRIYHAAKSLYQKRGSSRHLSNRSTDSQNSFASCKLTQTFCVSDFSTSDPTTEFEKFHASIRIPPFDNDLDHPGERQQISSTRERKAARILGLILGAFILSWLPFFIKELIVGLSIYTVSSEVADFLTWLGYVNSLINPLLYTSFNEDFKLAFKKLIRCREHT
# 5-HT1A blocker = antagonists of human 5-HT1a serotonin receptor; P08908; CHO 5-HT1a Ga15 NFAT-bla reporter, antagonist mode; inhibition, % at 10 µM; 62,000 compounds, 0.68% hits; AID 612;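 active = inhibition above the mean of all tested compounds plus 3 SD, cut at about 43% in these data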;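 also: receptor stimulated by 5-CT agonist at 100 nM near EC80; beta-lactamase reporter measured by ratiometric fluorescence of a cleavable substrate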
# HTR1A agonist = activates the human 5-HT1a serotonin receptor. P08908. CHO 5-HT1a Ga15 NFAT-bla reporter, FRET ratio; 0% basal, 100% maximal reference agonist. activation, % at 10 µM. 65,000 compounds, 0.56% hits. AID 567;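 active = activation above the screen-wide mean activation plus 3 SD, cut at about 19% in these data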;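 also: 0% = DMSO wells and 100% = 5-CT at EC100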
# S1P1 ag-PAM = agonists and agonism potentiators of human S1P1 receptor; P21453; S1P1 CRE-bla cells, forskolin, beta-lactamase FRET, potentiator mode; S1P1 agonist co-added at EC20, 2 nM; 100% = saturating reference agonist, 0% = basal; activation, % at 9.5 µM; 56,000 compounds, 0.57% hits; AID 449;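 active = activation above a cutoff set at the mean activation of all tested compounds plus 3 SD, cut at about 54% in these data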;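 also: forskolin at 4 µM as EC80 and the EC20 agonist is SEW2871; 100% = SEW2871 at its EC100 plus forskolin at EC80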
# HTR1E agonist = 5-HT1E (human) receptor agonism | P28566 | CHO 5-HT1E Ga15 NFAT-bla reporter, FRET; 0% DMSO wells, 100% control agonist wells | activation, % at 6 µM | 65,000 compounds, 0.69% hits | AID 574;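 active = activation above a set limit, the screen-wide mean activation plus 3 SD, cut at about 8.5% in these data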;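 also: 100% = positive control agonist at 1 µM giving full maximal response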
# S1P3 agonist = S1P3 (human) receptor agonism | Q99500 | S1P3 NFAT-BLA reporter cells, FRET ratio; relative to 1 µM S1P, basal subtracted | activation, % at 4.5 µM | 60,000 compounds, 0.1% hits | AID 373;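 active = activation above the screen-wide mean plus 3 SD, cut at about 4.5% in these data, passing the limit was not always enough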
#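 Assay system: stable CHO line with human S1P3, Gα16, NFAT-BLA reporter; Detection: FRET β-lactamase substrate fluorescence, excitation 405 nm, 460/535 nm emission ratio, background-subtracted; Read-out: percent activation versus median 1 µM S1P response, basal-subtracted, per plate; Incubation: cells plated overnight, compound 4 h 37 °C, substrate 2 h RT.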
# Active calls of the source: *; . = no result given.
SMILES,HTR1E antagonist,5-HT1A blocker,HTR1A agonist,S1P1 ag-PAM,HTR1E agonist,S1P3 agonist
Cc1nn(C)c(C)c1NC(=O)c1ccc(S(=O)(=O)N(C)C)cc1,-1,1,-1,.,0,0
COc1ccc(-c2csc3nc(C)n(-n4cccc4)c(=O)c23)cc1OC,8,-1,0,-6,-1,-1
COc1ccc(C2=Nn3c(nnc3-c3ccc(OC)cc3)SC2)cc1,79*,43*,-1,10,0,1
COc1ccc(OC)c(C(=O)COC(=O)c2ccccc2O)c1,0,-1,-1,-13,0,-1
Clc1ccc(Cn2ncc3c(NCc4ccco4)ncnc32)c(Cl)c1,39*,32,-1,50,0,-2
O=C(CNc1ccc(Oc2ccccc2)cc1)N1CCOCC1,-1,5,-2,-2,0,0
CC(=O)OCc1c(F)c(F)c(-n2nc(C)cc2C)c(F)c1F,-3,-4,-2,4,0,-1
CCCOc1ccccc1C1CC(=O)Nc2cc3c(cc21)OCCO3 (stereo unspecified),71*,75*,-1,-18,0,-1
COC(=O)c1ccc(NC(=O)NS(=O)(=O)c2ccc(C)cc2)cc1,3,-3,1,-13,0,0
C=C(C)C1Cc2nc(N)nc(C)c2C1 (stereo unspecified),-6,-3,3,-16,0,0
Cc1nnc2n1N=CC=C(c1ccccc1)S2,30*,9,0,20,0,-1
O=C(NCc1cn2ccccc2n1)c1ccccc1,-9,9,-3,4,0,-1
COc1cc2c(cc1NC(=O)CSc1nnc(Cc3cccs3)n1C)oc1ccccc12,-3,4,4,9,0,-1
COc1ccc(-c2nc(C#N)c(NCc3ccc(F)cc3)o2)cc1OC,30*,3,0,-17,1,0
CN(C)Cc1cc(C(C)(C)c2cc(CN(C)C)c(O)c(CN(C)C)c2)cc(CN(C)C)c1O,-11,-10,75*,17,0,0
O=C(CCCc1cccs1)N1CCN(S(=O)(=O)c2ccccc2Br)CC1,11,3,-1,28,0,0
CSc1nc2sc3c(c2c2nnnn12)CCC3,-4,.,-1,-4,0,-1
CCOC(=O)N1CCC(n2c(SCC(=O)NCc3ccccc3)nc3ccccc3c2=O)CC1,11,41,0,.,0,.
Cc1ccc(OCC(O)Cn2c(=N)n(CCN3CCCCC3)c3ccccc32)cc1 (stereo unspecified),6,43*,0,-13,-1,-2
Cc1ccc(C(=O)CSc2nnc(COc3cccc4cccnc34)o2)cc1,10,-3,-2,12,0,-1
COc1ccccc1-c1nc(-c2ccncc2)no1,-5,8,-2,25,0,-1
O=C(Cn1cnc2c(nnn2Cc2ccccc2F)c1=O)NCc1ccco1,8,22,-3,-7,2,-1
N#Cc1nc(COc2ccc(Cl)cc2Cl)oc1N1CCN(c2ccccc2)CC1,7,57*,0,69*,-1,0
Cn1nc(CC(=O)Nc2ccc(N3CCN(C(=O)OC(C)(C)C)CC3)cc2)c2ccccc2c1=O,3,8,1,84*,0,-2
CS(=O)(=O)Nc1ccc(S(=O)(=O)Nc2nccs2)cc1,6,3,-3,15,10*,0
SMILES,HTR1E antagonist,5-HT1A blocker,HTR1A agonist,S1P1 ag-PAM,HTR1E agonist,S1P3 agonist
COCCNC(=O)CSc1nc2ccccc2c(=O)n1CCCC(=O)NCc1ccccc1,-8,-4,26*,.,-1,.
CCOc1ncccc1C(=O)Nc1ccccc1C(=O)NCc1ccc2c(c1)OCO2,23,12,0,12,0,0
COc1ccc(-c2nc(-c3ccncc3)no2)cc1OC,5,-2,3,106*,1,1
c1ccc(CSc2nnc(-c3c[nH]c4ccccc34)o2)cc1,2,20,-2,98*,0,-1
Cc1cccnc1NCc1ccc(O)c2ncccc12,51*,12,0,7,1,-1
CCCCC(CC)Cn1c(N)c(C#N)c2nc3ccccc3nc21 (stereo unspecified),-14,-68,46*,-269,17*,3
Cn1cccc1C(=O)NS(=O)(=O)c1ccccc1Cl,3,12,25*,11,0,-1
Cc1ccc(-n2ncc3c(N4CCCC(C)C4)ncnc32)c(C)c1 (stereo unspecified),-14,-11,0,73*,0,-1
Cc1sc2ncnc(SCc3ccco3)c2c1C,3,10,-2,-14,0,0
CC1(C)Cc2c(c(N3CCOCC3)nc3snc(N)c23)CO1,11,.,359*,14,1,-3
COc1c2c(nc3occc13)C(CCC(C)(C)O)(OC)C(O)CC2 (stereo unspecified),-13,-11,-2,-6,26*,2
NC/C(=N\O)c1ccc(Cl)cc1Cl,1,-15,-2,-7,13*,0
CCOC(=O)N1CCC(NC(=O)c2ccc(CS(=O)(=O)c3ccccc3C)o2)CC1,-6,5,39*,-10,2,1
CCc1nc(SCC(=O)Nc2ccc3c(c2)OCCO3)c2oc3ccccc3c2n1,23,5,-2,3,0,-1
O=C(c1ccccc1)N1CCN(CC2CC=CCC2)CC1 (stereo unspecified),2,-10,0,2,9.2*,1
COc1cccc(OC)c1C(=O)N1CCN(c2c(Cc3ccccc3)c(C)nc3ncnn23)CC1,-2,2,0,6,-1,1
N#C/C(=C(/O)COC(=O)Cc1c[nH]c2ccccc12)c1nc2ccccc2[nH]1,-1,12,32*,16,5,0
CCCCC(CC)Cn1c2nc3ccccc3nc2c2c(=N)oc(C)nc21 (stereo unspecified),-8,-8,3,.,0,.
O=C1CC(C(=O)Nc2ccc(C(=O)N3CCOCC3)cc2)C2(CCCCC2)O1 (stereo unspecified),-1,-14,-1,-28,0,-1
O=C1C2C3C=CC(CO)(O3)C2C(=O)N1c1ccccc1-c1ccccc1 (stereo unspecified),103*,104*,-7,154*,0,-1
O=C(NCCc1ccccc1)c1ccccc1NS(=O)(=O)N1CCCC1,5,8,-1,.,0,-1
C=CCn1c(-c2cccs2)nc2ccccc21,5,6,0,14,0,0
CSc1ccc(Cl)c(C(=O)OCC(=O)NCc2ccco2)c1,4,-7,-1,-9,1,1
